Usually inhibition stands for the drop in the measured response relative to a control, in per cent.

A short description of test [1]: inhibitors of TNFa-induced NFkB p65 translocation, primary screen, imaging, HUVEC, MLSMR starter and 10KST1 sets (AID 438;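 active means inhibition above 20% together with a positive visual image hit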;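 further: compound added about 3h40 before a 20 min TNFalpha stimulation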;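 on inhibition: signal is the nuclear over cytoplasmic p65 intensity ratio per well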). The note with it: HUVEC TNFa-induced p65 nuclear translocation; cell count: measured here: nuclei count (cytotoxicity indicator), at 2.08 µM; inhibition: at 2 µM, stronger effect = higher value, 0% TNFa-plus-vehicle, 100% no-TNFa wells.
Test [2] is described as follows: reduction of polyQ htt aggregates in cells – imaging, exon1htt(103Q)mCFP cells, high-content imaging, primary screen (AID 483).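 Further: compound exposure lasted 3 days before fixation.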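 On nuclei count: percent of the per-plate median nuclei count of sample wells.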 Particulars: exon1htt(103Q)mCFP cell line, aggregate imaging, at 2 µM; inhibition of aggregation: stronger effect = higher value; nuclei count: measured here: cell count, toxicity.
Test [3] in a line: endothelial E-selectin expression blockers – imaging, HUVEC, immunofluorescence, MLSMR starter and 10KST1 sets, primary screen (AID 487;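 active means visually confirmed hit in the image check and inhibition above 20%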;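 on inhibition: signal is fraction of cell area covered by stained E-selectin grains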;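 on nuclei count: 100% = median nuclei count of all wells on the same plate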). The note with it: HUVEC TNFalpha-induced E-selectin immunofluorescence imaging, at 2 µM; inhibition: stronger effect = higher value; nuclei count: measured here: cell number, toxicity.
Test [4] concerns the target Voltage-gated potassium channel subunit beta-2 (Rattus norvegicus) (UniProt P62483). The test can be described thus: inhibitors of rat Kvbeta2 reductase activity – biochemical, NADPH fluorescence, primary screen (AID 622;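 active means fluorescence slope higher than the sample average by over 3 SD, cut at about -0.22 in these data, passing the limit was not always enough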;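 further: slope of raw intensity against log time taken from 70 to 1610 s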). The note with it: recombinant KvBeta, 4-cyanobenzaldehyde reduction, at 10 µM, stronger effect = higher value.
The target is the same in test [5]. Nature of the test: enhancers of rat Kvbeta2 NADPH turnover – biochemical, NADPH fluorescence, primary screen (AID 623;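 active means NADPH fluorescence slope more negative than the mean of all samples by about 3 SD, 99.7% confidence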;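 further: fluorescence intensity change per second fitted from 20 to 320 s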). Particulars: Recombinant KvBeta, NADPH fluorescence decrease slope, 10 min; at 10 µM; stronger effect = lower value.
For test [6], the target named is Muscarinic acetylcholine receptor M4 (Homo sapiens) (UniProt P08173). The test can be described thus: M4-linked GIRK flux change, two-sided – cell-based, HEK293 M4/GIRK, thallium flux, BTC-AM, M4 allosteric agonist project, primary screen (AID 625;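 active means fluorescence slope after compound addition differing from the mean of all tested samples at 99.7% confidence, mostly higher but some lower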;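 further: thallium influx through GIRK channels coupled to M4 in HEK293 cells with BTC-AM dye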). Particulars: at 10 µM, actives lie on both sides. In a few lines: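 Material: HEK293 cells with M4 receptor and GIRK channels; Times: cells overnight at 37 °C, BTC-AM loading 1 h, reads 2 min total; Technique: kinetic BTC-AM fluorescence sampled at 1 Hz, 10 s pre-addition baseline; Read-out basis: slope over 15–24 s of trace normalized to starting intensity; Controls: carbachol positive, DMSO negative.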

The nature of test [7]: blockers of RIG-like receptor reporter activation – cell-based, Sendai virus stimulus, luciferase, 10K MLSCN set, TLR/RLR signaling modifier project, primary screen (AID 602276;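 active means inhibition at or above 50% at 10 µM; inactive means inhibition below 50%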;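 further: firefly luciferase from ISG56 promoter only with Renilla not read in this screen; 0% = Sendai virus plus DMSO and 100% = medium plus DMSO without virus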). The note with it: HEK293 RL24 IRF3 luciferase reporter, at 10 µM, stronger effect = higher value. (In general: In a reporter assay the amount or activity of a reporter protein is the signal.)
Test [8] can be described thus: TLR3 IRF3 reporter activation blockers – cell-based, poly I:C stimulus, luciferase, 10K MLSCN set, primary screen (AID 602277;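 active means inhibition of the reporter signal at or above 50%; inactive means inhibition below 50%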). Particulars: HEK293-TLR3 RL24 IRF3 luciferase reporter, at 10 µM, stronger effect = higher value.

Activity calls are given as the source filed them.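 How the source made its calls, unless noted: active means visual image review flags a hit and inhibition of aggregation exceeds 20%; inconclusive means visual hit but inhibition at or below 20%; inactive means no hit on visual image review.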

Chain of Muscarinic acetylcholine receptor M4 (Homo sapiens) (P08173 whole entry, looked up): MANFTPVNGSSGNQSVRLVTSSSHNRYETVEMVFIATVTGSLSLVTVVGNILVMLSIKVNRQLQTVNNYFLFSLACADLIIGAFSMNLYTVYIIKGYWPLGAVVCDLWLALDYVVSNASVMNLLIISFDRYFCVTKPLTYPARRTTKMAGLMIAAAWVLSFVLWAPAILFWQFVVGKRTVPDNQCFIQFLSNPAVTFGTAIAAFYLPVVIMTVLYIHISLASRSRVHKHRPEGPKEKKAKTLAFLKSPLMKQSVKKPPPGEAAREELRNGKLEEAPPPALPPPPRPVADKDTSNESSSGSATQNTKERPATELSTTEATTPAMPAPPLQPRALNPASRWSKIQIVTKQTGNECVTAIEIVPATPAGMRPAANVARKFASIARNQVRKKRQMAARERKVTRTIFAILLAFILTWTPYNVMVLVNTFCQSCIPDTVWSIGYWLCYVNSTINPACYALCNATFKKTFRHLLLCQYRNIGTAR
Chain of Voltage-gated potassium channel subunit beta-2 (Rattus norvegicus) (P62483 whole entry, looked up): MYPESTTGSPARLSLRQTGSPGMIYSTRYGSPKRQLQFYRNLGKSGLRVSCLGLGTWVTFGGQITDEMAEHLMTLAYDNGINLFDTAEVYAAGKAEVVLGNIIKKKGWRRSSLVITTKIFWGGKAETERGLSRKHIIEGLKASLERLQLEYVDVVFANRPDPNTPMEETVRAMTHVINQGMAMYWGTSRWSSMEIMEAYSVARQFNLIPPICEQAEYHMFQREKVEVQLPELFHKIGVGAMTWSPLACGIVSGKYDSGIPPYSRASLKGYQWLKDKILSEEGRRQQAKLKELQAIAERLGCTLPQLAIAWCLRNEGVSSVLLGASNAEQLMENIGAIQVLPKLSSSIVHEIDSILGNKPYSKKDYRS

With `COc1ccc(Cl)cc1C(=O)n1nc(C)cc1C`, the cell count in test [1] was determined as 346. Further, the inhibition was -3.3% (inactive) in test [1], -31% (inactive) in test [3], -16.7% (inactive) in test [7] and -14.6% (inactive) in test [8]. In test [2], the inhibition of aggregation is -15% (inactive). For the same molecule, the results for the nuclei count in test [2] and in test [3] were 106% and 118%, respectively. In addition, the fluorescence slope in test [4] is -0.355 (inactive); in test [6], 0.00581 (inactive). Besides, the NADPH fluorescence slope in test [5] is -1.5e-05 (inactive).
As for `O=C(CCN1CCN(c2ccc(F)cc2)CC1)Nc1ccccc1F`, the cell count in test [1] came to 315. Further, the inhibition in test [1] is -2.1% (inactive); in test [3], 19.6% (inactive); in test [7] it was 16.9% (inactive); in test [8], 24.9% (inactive). Also, the inhibition of aggregation in test [2] was 34.9% (active). Moreover, the results for the nuclei count in test [2] and in test [3] were 84.8% and 87.8%, respectively. Besides, the fluorescence slope in test [4] is -0.446 (inactive); in test [6] it was 0.00622 (inactive). Moreover, the NADPH fluorescence slope in test [5] is 0.000136 (inactive).
Take `O=C(Nc1ccccc1N1CCN(C(=O)c2ccc(Cl)cc2)CC1)c1cc2ccccc2o1`: the cell count in test [1] was 424. Also, the inhibition in test [1] is 0% (inactive); in test [3], -108% (inactive); in test [7] it was 1.02% (inactive); in test [8], 17% (inactive). The inhibition of aggregation in test [2] is -5.5% (inactive). Further, the nuclei count in test [2] came out at 101%; in test [3], 104%. For the same molecule, the values for the fluorescence slope in test [4] and in test [6] were -0.549 (inactive) and 0.00626 (inactive), respectively. The NADPH fluorescence slope in test [5] is -6.3e-06 (inactive).
As for `Cn1cnnc1Sc1nc2c(c(=O)n(C)c(=O)n2C)n1C`, in test [1], the cell count was 613. In addition, the inhibition is -33.7% (inactive) in test [1], -50.7% (inactive) in test [3], -1.17% (inactive) in test [7] and 9.62% (inactive) in test [8]. Further, in test [2], the inhibition of aggregation is 11.6% (inactive). Further, the nuclei count was 90.4% in test [2] and 100% in test [3]. Besides, the fluorescence slope was -0.547 (inactive) in test [4] and 0.00524 (inactive) in test [6]. Besides, the NADPH fluorescence slope in test [5] was 2.3e-05 (inactive).
Regarding `CC(C)CCNC(=O)NC(=O)CSc1nnc(-c2ccccc2F)n1N`, in test [1], the cell count amounted to 572. Also, the inhibition in test [1] was 0.4% (inactive); in test [3] it was -223% (inactive); in test [7] it was -9.04% (inactive); in test [8] it was -3.83% (inactive). For the same molecule, the inhibition of aggregation in test [2] is -5.6% (inactive). Besides, the figures for the nuclei count in test [2] and in test [3] were 104% and 178%, respectively. In addition, the results for the fluorescence slope in test [4] and in test [6] were -0.517 (inactive) and 0.00509 (inactive), respectively. Further, the NADPH fluorescence slope in test [5] is 9.8e-05 (inactive).
Regarding `CC(=O)N(c1ccc(N(C(C)=O)S(=O)(=O)c2cccs2)cc1)S(=O)(=O)c1cccs1`, in test [1], the cell count was 458. The inhibition in test [1] is 1.3% (inactive); in test [3], -45.8% (inactive); in test [7] it was 4.25% (inactive); in test [8], 7.23% (inactive). Moreover, the inhibition of aggregation in test [2] was 11.2% (inactive). The nuclei count stood at 99.2% in test [2] and 99.4% in test [3]. In addition, the results for the fluorescence slope in test [4] and in test [6] were -0.472 (inactive) and 0.00408 (inactive), respectively. For the same molecule, the NADPH fluorescence slope in test [5] was -0.000256 (inactive).
`CC(C)c1ccc(S(=O)(=O)N2CCN(C(=O)c3cccc(F)c3)CC2)cc1`: in test [1], the cell count was 363. Moreover, the inhibition in test [1] was 4.2% (inactive); in test [3], -70.8% (inactive); in test [7], 14.9% (inactive); in test [8], 17% (inactive). Also, in test [2], the inhibition of aggregation is 17% (inactive). For the same molecule, the nuclei count in test [2] came out at 100%; in test [3] it was 118%. Besides, the fluorescence slope was -0.525 (inactive) in test [4] and 0.00667 (inactive) in test [6]. Moreover, the NADPH fluorescence slope in test [5] is 0.000166 (inactive).
Turning to `CN(C(=O)COC(=O)C1CCN(S(=O)(=O)c2cccs2)CC1)C1CCS(=O)(=O)C1` (centres undefined), the cell count in test [1] was 385. For the same molecule, the inhibition is -2.7% (inactive) in test [1], -190% (inactive) in test [3], -5.26% (inactive) in test [7] and 1.49% (inactive) in test [8]. Besides, the inhibition of aggregation in test [2] was 6% (inactive). The nuclei count came to 51.8% in test [2] and 120% in test [3]. The values for the fluorescence slope in test [4] and in test [6] were -0.571 (inactive) and 0.00447 (inactive), respectively. Moreover, in test [5], the NADPH fluorescence slope was -4.2e-05 (inactive).
In the case of `CCCCN(CCCNC(=O)C1CCN(S(=O)(=O)CC)CC1)c1ccccc1`, the cell count in test [1] is 547. In addition, the inhibition was 7.2% (inactive) in test [1], -81.6% (inactive) in test [3], 8.2% (inactive) in test [7] and 25.8% (inactive) in test [8]. Further, the inhibition of aggregation in test [2] is -2.7% (inactive). In addition, the figures for the nuclei count in test [2] and in test [3] were 130% and 165%, respectively. Further, the fluorescence slope in test [4] was -0.441 (inactive); in test [6], 0.00466 (inactive). Also, the NADPH fluorescence slope in test [5] is 2.9e-05 (inactive).

Values taken from PubChem BioAssay.
